Assay results from different studies.
FLT3: Receptor-type tyrosine-protein kinase FLT3 (FLT3, Homo sapiens, UniProt P36888)
FLT3 D835Y: Receptor-type tyrosine-protein kinase FLT3 (FLT3, Homo sapiens, UniProt P36888, D835Y)

Compound | target | test | setting | inhibition [%]
O=C(CSc1nc2nccnc2c(=O)n1CCc1ccccc1)Nc1nccs1 | FLT3 | enzyme activity, inhibitor | 10 µM | 13
COc1cc2ncnc(Nc3ccc(Oc4ccccc4)c(C)c3C)c2cc1OC | FLT3 | enzyme activity, inhibitor | 1 µM | 15
COc1cc(-c2cc(-c3ccc(N4CCNCC4)cc3)cnc2N)cc(OC)c1OC | FLT3 D835Y | enzyme activity, inhibitor | 1 µM | 2
COc1cc2ncnc(Nc3ccc(Oc4ccccc4)cc3C)c2cc1OC | FLT3 D835Y | enzyme activity, inhibitor | 1 µM | 17
C=CC(=O)Nc1cc(Nc2nccc(Nc3cc(Cl)c(F)cc3C(C)(C)O)n2)c(OC)cc1N1CC[C@@H](N(C)C)C1 | FLT3 | enzyme activity, inhibitor | 1 µM | 16
CC/C(=N\NC(=O)NCc1cccc(O)c1)c1ccc(O)c(C)c1O | FLT3 | enzyme activity, inhibitor | 0.1 µM | 6
CNc1cccc2cc(C(=O)Nc3ccc(C(=O)O)cc3)c(=O)[nH]c12 | FLT3 D835Y | enzyme activity, inhibitor | 10 µM | 0.73
Cn1cnc(Br)c1C1=CN(c2ncnc3[nH]cnc23)CCS1 | FLT3 | enzyme activity, inhibitor, radiometric | 2 µM | 80.5
CN(C)C1CCN(CC#Cc2nn(C3CCCC3)c3nc(NCc4ccccc4)ncc23)C1 (centres unmarked) | FLT3 | enzyme activity, inhibitor, FRET | 1 µM | 24
Cn1cncc1C1=CN(c2ncnc3[nH]cnc23)CCS1 | FLT3 | enzyme activity, inhibitor, radiometric | 2 µM | 88.1
COc1cccc(Nc2cccc(-c3cnc4cc(-c5cnn(C)c5)ccn34)n2)c1 | FLT3 | cell-free assay, competition with immobilised ligand | 8.4 nM | > 65
